HCT116 PTEN-null: growth suppressors of cells with PTEN tumor suppressor deletion; HCT116 PTEN-null viability, CellTiter-Glo, 60 h; active compounds read low; 140,000 compounds, 1.2% hits; viability, % at 10 µM;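 active = viability at or below a set limit, 4 SD under the median of all tested compounds, cut at about 3.7% in these data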;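 also: PTEN knockout HCT116 line with beta catenin targeted HCT116 as companion control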
Cav3 T inh: blocks human Cav3.2 T-type calcium channel; O95180; AID 449739; B-score at 10 µM; Cav3.2-expressing cells, Fluo-4 calcium fluorescence FDSS; active compounds read low; 100,000 compounds, 4% hits;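 active = single-dose well whose peak fluorescence ratio is a statistical outlier from its plate by either plate-standardised score or position-corrected B-score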
H69AR growth 86K: growth inhibitors of human H69AR lung tumor cells. viability, % at 10 µM. 85,000 compounds, 6% hits. H69AR lung tumor viability, ATP luminescence, 72 h; active compounds read low;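 active = viability at or below 40%; inactive = viability above 40%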;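 also: multidrug resistant small cell line overexpressing MRP-1 efflux transporter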
Fibroblast inh: blocks proliferation of human lung fibroblasts; LL 47 human lung fibroblast viability, ATP luminescence; active compounds read low; viability, % at 10 µM; 85,000 compounds, 1.1% hits;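 active = viability at or below 50% in the single dose screen; inactive = viability above 50%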;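 also: compound exposure lasted 72 h before the ATP readout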
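Material: Human LL 47 lung fibroblast cells | Input: 1,150 cells/well | Buffer or medium: IMEM plus 15% FBS | Compound dosing: 0.1% DMSO in all compound wells | Times: Overnight cell rest, 72 h compound treatment at 37 °C | Signal: CellTiter-Glo luminescence measuring cellular ATP | Measure: % viability versus median cells-only luminescence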
bCat KO growth: beta-catenin-lacking colon tumor cell growth suppression. HCT116 beta-catenin knockout viability, CellTiter-Glo, 60 h; active compounds read low. viability, % at 10 µM. 140,000 compounds, 1.5% hits. AID 818;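 active = viability at or under a set limit, the compound median less 4 SD, cut at about 6% in these data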
HUVEC inhibit: blocks proliferation of human endothelial cells; HUVEC proliferation, CellTiter-Glo luminescence, 72 h; active compounds read low; viability, % at 10 µM (by protocol); 86,000 compounds, 1.1% hits; AID 648;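 active = viability at or below 30%; inactive = viability above 30%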
Large screens that a line does not name were inactive. The list is not random: actives were taken first. Their share in the collection is about 7.1%.

O=C(Nc1cccc(NC(=O)c2ccc(-c3ccc(Br)cc3)o2)c1)c1ccccc1	Cav3 T inh -6.13
O=C(CN1CCN(c2ccc(O)cc2)CC1)Nc1cc([N+](=O)[O-])ccc1Cl	none (no result: Cav3 T inh, H69AR growth 86K, Fibroblast inh, HUVEC inhibit)
COc1ccccc1N(C)S(=O)(=O)c1ccc(C(=O)OCC(=O)NCCC2=CCCCC2)cc1	none (no result: Cav3 T inh, H69AR growth 86K, Fibroblast inh, HUVEC inhibit)
C/C(=N\Nc1cc(-c2ccccc2)nc(-c2ccccc2)n1)c1ccc(O)c(C)c1	HCT116 PTEN-null 2.0 (no result: Cav3 T inh, H69AR growth 86K, Fibroblast inh, HUVEC inhibit)
Cc1cc(C(c2nnnn2Cc2ccccc2)N2CCOCC2)c(C)n1-c1ccc2c(c1)OCO2 (centres undefined)	Cav3 T inh -4.6
Cc1ccc(-c2nnc(-c3ccc(NC(=O)c4ccco4)cc3)o2)cc1	H69AR growth 86K 37
COc1ccc(Nc2nc(Nc3ccc(OC)cc3)nc(SC3=NCCS3)n2)cc1	Cav3 T inh -5.9
O=C(CSc1nnc(-c2ccccc2)n1Cc1ccco1)NCc1ccc2c(c1)OCO2	Cav3 T inh -4.1
O=C(Nc1ccccc1NC(=O)c1ccco1)c1ccco1	none
CC(CS(=O)(=O)c1ccc2ccccc2c1)N1CCN(C2CCCCC2)CC1 (centres undefined)	none (no result: HCT116 PTEN-null, Cav3 T inh, bCat KO growth)
N#CC1=C(N)Oc2c(ccc3cccnc23)C1c1cccnc1 (centres undefined)	bCat KO growth 4.5 (no result: Cav3 T inh, H69AR growth 86K, Fibroblast inh, HUVEC inhibit)
Cc1ccc(/C=N/NC(=O)C(C)Oc2ccccc2[N+](=O)[O-])s1 (centres undefined)	none (no result: Cav3 T inh, H69AR growth 86K, Fibroblast inh, HUVEC inhibit)
O=C(OCC(=O)N1CCN(C(=O)c2ccco2)CC1)c1ccccc1C(=O)c1ccccc1	none
COc1ccc(N(CC(=O)Nc2nc3ccc(C)cc3s2)S(=O)(=O)c2c(C)nn(C)c2C)cc1	H69AR growth 86K 15
C/C(=N\O)C(=O)OC1CC(C)CCC1C(C)C (centres undefined)	Cav3 T inh -4.7
CC1=C(C(=O)OCC(C)C)C(c2cccc(F)c2)N2C(=O)C(C)SC2=N1 (centres undefined)	Cav3 T inh -6.1
Cc1ccc(S(=O)(=O)N2CCCOC2CNC(=O)C(=O)NCc2cccs2)cc1 (centres undefined)	none (no result: Cav3 T inh, H69AR growth 86K, Fibroblast inh, HUVEC inhibit)
Cc1cc(NC(=O)Cn2c(=O)n(Cc3ccccc3)c(=O)c3ccccc32)no1	none (no result: Cav3 T inh, H69AR growth 86K, Fibroblast inh, HUVEC inhibit)
CCOc1ccc(-c2nn(-c3ccccc3)cc2/C=C2\SC(N)=NC2=O)cc1C	HCT116 PTEN-null 0.7, bCat KO growth 1.1 (no result: H69AR growth 86K, Fibroblast inh, HUVEC inhibit)
CCOC(=O)c1c(NC(=O)COc2ncnc3sccc23)sc2c1CCC2	HUVEC inhibit 20
COc1ccc(N2C(=O)NC3CC2(C)Oc2ccc(Br)cc23)cc1OC (centres undefined)	H69AR growth 86K 38 (no result: Cav3 T inh)
COC(=O)c1cc(CN2CCN(c3ccccc3C)CC2)ccc1O	none
COCCn1nnnc1C(c1cc2cc(C)ccc2[nH]c1=O)N1CCCCCC1 (centres undefined)	none
CCCCn1c(SCC(=O)Nc2cc(C(F)(F)F)ccc2Cl)nnc1C(CC)N(C)C (centres undefined)	none (no result: Cav3 T inh, H69AR growth 86K, Fibroblast inh, HUVEC inhibit)
CC(C)[C@@H](C(=O)N1CCN(C(=O)OC(C)(C)C)CC1)n1cc(CCO)nn1	none (no result: HCT116 PTEN-null, H69AR growth 86K, Fibroblast inh, bCat KO growth, HUVEC inhibit)
COc1ccc2cc3c(N)nn(C(=O)C4CCC(C(C)(C)C)CC4)c3nc2c1 (centres undefined)	none (no result: H69AR growth 86K, Fibroblast inh, HUVEC inhibit)
O=C(CCC(=O)N(Cc1ccco1)C(C(=O)NC1CCCC1)c1ccncc1)Nc1cccnc1 (centres undefined)	none
N=c1oc2c3c4c(cc2cc1C(=O)Nc1ccccc1)CCCN4CCC3	Cav3 T inh -11 (no result: H69AR growth 86K, Fibroblast inh, HUVEC inhibit)
Cc1cc(Br)ccc1SCC(=O)OCC(=O)Nc1ccccc1C#N	none (no result: Cav3 T inh, H69AR growth 86K, Fibroblast inh, HUVEC inhibit)
Cc1cccc(Nc2nc(NCc3ccco3)nc(N3CCOCC3)n2)c1	Cav3 T inh -4.7, HUVEC inhibit 7.9
COc1ccc(NC(=O)Cn2cnc3c(cnn3-c3ccc(C)c(C)c3)c2=O)c(OC)c1	H69AR growth 86K 8.3
Cc1cc2nc(NC3=NCN(CCCN4CCOCC4)CN3)nc(C)c2cc1C	none (no result: HCT116 PTEN-null, Cav3 T inh, Fibroblast inh, bCat KO growth)
Cc1cc(C(=O)N/N=C/c2ccc(Cl)c([N+](=O)[O-])c2)c(C)n1-c1ccc(F)cc1	HCT116 PTEN-null 2.5, bCat KO growth 3.1 (no result: Cav3 T inh, H69AR growth 86K, Fibroblast inh, HUVEC inhibit)
CCCOc1ccc(-c2csc(NC(=O)CN3C(=O)CCC3=O)n2)cc1	none (no result: Cav3 T inh, H69AR growth 86K, Fibroblast inh, HUVEC inhibit)

Bioassay records from PubChem.
